Measurements taken from ChEMBL document CHEMBL1139579, “Structure-activity relationship of a series of cyclohexylpiperidines bearing an amide side chain as antagonists of the human melanocortin-4 receptor” (Bioorg Med Chem Lett, 2005).

Columns and labels:
Melanocortin receptor 4 [1] = biological target: T1, Melanocortin receptor 4 (Homo sapiens, UniProt P32245); assay: Stimulation of cAMP levels in the HEK293 cell line at 10 uM; type: functional, cell-based
Method in brief: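 Agonism was measured as cAMP levels in HEK293 cells stably expressing human MC4R. The test ligand was applied at 10 μM, and the response was expressed relative to the response to α-MSH.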

Melanocortin receptor 4 [2] = biological target: T1, Melanocortin receptor 4; assay: Inhibition of [125I]NDP-MSH (radioligand) binding to the hMC4R stably expressed in HEK293 cells; type: cell-based
Method in brief: (§1)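 Competition binding was run on HEK293 cells stably transfected with human MC1R, MC3R, MC4R or MC5R, each receptor in its own line. The radioligand was [125I]-NDP-MSH. For the MC4R values, data are the average of two to three independent measurements.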

[3] = biological target: Melanocyte-stimulating hormone receptor (Homo sapiens, UniProt Q01726); assay: Inhibition of [125I]NDP-MSH (radioligand) binding to human MC1R at 10 um concentration stably expressed in HEK293 cells; type: cell-based; settings: for Inhibition: hek293
Method in brief: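 Competition binding was run on HEK293 cells stably expressing human MC1R, with [125I]-NDP-MSH as the radioligand. The value is percent inhibition of binding with the test ligand at 10 µM.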

Melanocortin receptor 5 = Melanocortin receptor 5 (Homo sapiens, UniProt P33032); assay: Inhibition of [125I]NDP-MSH (radioligand) binding to the human MC5R stably expressed in HEK293 cells; type: cell-based; method in brief: as §1
Melanocortin receptor 3 [4] = biological target: T2, Melanocortin receptor 3 (Homo sapiens, UniProt P41968); assay: Inhibition of [125I]-NDP-MSH (radioligand) binding to the human MC3R stably expressed in HEK293 cells; type: cell-based; method in brief: as §1
HEK293 [5] = assay: (§2) Dose-dependent inhibition of cAMP production stimulated by 10 nM a-MSH in HEK293 cells; type: functional, cell-based; settings: Homo sapiens
Method in brief: (§3)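 Functional antagonism was measured as inhibition of cAMP production in HEK293 cells stably expressing human MC4R. Cells were stimulated with 10 nM α-MSH, and the test ligand was applied over a range of concentrations.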

HEK293 [6] = assay: as §2; type: functional, cell-based, Homo sapiens; method in brief: as §3
Melanocortin receptor 4 [7] = biological target: T1, Melanocortin receptor 4; assay: Inhibition of [125I]-AgRP(83132) (radioligand) binding to the hMC4R stably expressed in HEK293 cells; type: cell-based
Method in brief: (§4)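 Competition binding was run on HEK293 cells stably transfected with human MC4R. The radioligand was [125I]-AgRP(83–132).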

Melanocortin receptor 3 [8] = biological target: T2, Melanocortin receptor 3; assay: Inhibition of [125I]NDP-MSH (radioligand) binding to the human MC3R stably expressed in HEK293 cells; type: cell-based; method in brief: as §1
HEK293 [9] = assay: Dose-dependent inhibition of cAMP production stimulated by 10 nM a-MSH in HEK293 cells;; type: functional, cell-based, Homo sapiens; method in brief: as §3
Melanocortin receptor 4 [10] = biological target: T1, Melanocortin receptor 4; assay: Inhibition of [125I]-AgRP(83132) (radioligand) binding to the hMC4R stably expressed in HEK293 cells;; type: cell-based; method in brief: as §4

T1 sequence (P32245 whole entry): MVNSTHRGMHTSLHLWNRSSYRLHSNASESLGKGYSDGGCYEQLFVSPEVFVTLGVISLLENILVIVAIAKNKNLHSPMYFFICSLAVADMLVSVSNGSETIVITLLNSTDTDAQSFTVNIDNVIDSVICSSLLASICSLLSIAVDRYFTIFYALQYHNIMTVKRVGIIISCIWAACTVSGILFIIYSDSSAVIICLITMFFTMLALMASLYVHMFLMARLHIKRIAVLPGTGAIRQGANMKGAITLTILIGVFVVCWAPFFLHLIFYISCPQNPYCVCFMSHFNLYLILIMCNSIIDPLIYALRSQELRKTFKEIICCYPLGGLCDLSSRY
T2 sequence (P41968 whole entry): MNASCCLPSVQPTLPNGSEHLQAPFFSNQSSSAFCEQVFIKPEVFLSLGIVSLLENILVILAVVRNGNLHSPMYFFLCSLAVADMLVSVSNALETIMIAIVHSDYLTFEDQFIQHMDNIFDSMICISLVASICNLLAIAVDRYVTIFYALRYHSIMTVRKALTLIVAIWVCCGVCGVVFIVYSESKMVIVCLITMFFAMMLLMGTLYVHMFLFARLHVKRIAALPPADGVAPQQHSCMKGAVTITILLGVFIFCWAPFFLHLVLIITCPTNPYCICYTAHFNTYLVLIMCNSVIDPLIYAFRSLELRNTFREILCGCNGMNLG
Chain of Melanocortin receptor 5 (P33032 whole entry): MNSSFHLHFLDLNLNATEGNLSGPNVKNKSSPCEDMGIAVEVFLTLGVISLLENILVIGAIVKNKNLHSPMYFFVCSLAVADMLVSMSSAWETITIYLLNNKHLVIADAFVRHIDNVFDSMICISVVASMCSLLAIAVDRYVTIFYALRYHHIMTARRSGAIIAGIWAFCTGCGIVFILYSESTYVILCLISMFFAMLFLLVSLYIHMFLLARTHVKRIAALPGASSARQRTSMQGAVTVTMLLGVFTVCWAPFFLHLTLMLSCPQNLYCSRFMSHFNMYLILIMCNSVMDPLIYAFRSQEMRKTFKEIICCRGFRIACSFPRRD
Chain of Melanocyte-stimulating hormone receptor (Q01726 whole entry): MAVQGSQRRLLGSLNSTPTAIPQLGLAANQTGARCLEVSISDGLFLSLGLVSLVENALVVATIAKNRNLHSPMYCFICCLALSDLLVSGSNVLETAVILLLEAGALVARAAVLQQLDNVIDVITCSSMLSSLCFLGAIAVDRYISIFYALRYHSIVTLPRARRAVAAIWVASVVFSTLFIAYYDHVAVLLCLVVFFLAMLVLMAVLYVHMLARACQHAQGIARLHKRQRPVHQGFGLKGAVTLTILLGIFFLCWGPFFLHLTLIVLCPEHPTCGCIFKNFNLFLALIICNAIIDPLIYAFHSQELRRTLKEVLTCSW

Row | Structure (SMILES) | Stimulation (Melanocortin receptor 4 [1]) | Ki (Melanocortin receptor 4 [2]) | also measured
1 | NCCC(=O)N[C@H](Cc1ccc(Cl)cc1Cl)C(=O)N1CCN(C2(CNC(=O)c3ccc(Cl)cc3)CCCCC2)CC1 | 10% | 210 nM | 
2 | NCCC(=O)N[C@H](Cc1ccc(Cl)cc1Cl)C(=O)N1CCN(C2(CNC(=O)c3cccs3)CCCCC2)CC1 | 5.1% | 230 nM | 
3 | CN(C)c1ccc(CNCC2(N3CCN(C(=O)[C@@H](Cc4ccc(Cl)cc4Cl)NC(=O)CCN)CC3)CCCCC2)cc1 | 4.2% | 110 nM | 
4 | NCCC(=O)N[C@H](Cc1ccc(Cl)cc1Cl)C(=O)N1CCN(C2(CNCCc3ccccc3)CCCCC2)CC1 | 0.4% | 11 nM | Inhibition [3]: 44%; Ki (Melanocortin receptor 5): 1200 nM; Ki (Melanocortin receptor 3 [4]): 3200 nM; IC50 (HEK293 [5]): 430 nM
5 | NCCC(=O)N[C@H](Cc1ccc(Cl)cc1Cl)C(=O)N1CCN(C2(CNC(=O)c3ccncc3)CCCCC2)CC1 | 4.4% | 150 nM | 
6 | NCCC(=O)N[C@H](Cc1ccc(Cl)cc1Cl)C(=O)N1CCN(C2(CNCc3ccc(OC(F)(F)F)cc3)CCCCC2)CC1 | 2.4% | 22 nM | 
7 | NCCC(=O)N[C@H](Cc1ccc(Cl)cc1Cl)C(=O)N1CCN(C2(CNC(=O)Cc3ccc(F)cc3)CCCCC2)CC1 | 2.3% | 21 nM | 
8 | NCCC(=O)N[C@H](Cc1ccc(Cl)cc1Cl)C(=O)N1CCN(C2(CNC(=O)c3ccc(C(F)(F)F)cc3)CCCCC2)CC1 | 8.7% | 340 nM | 
9 | NCCC(=O)N[C@H](Cc1ccc(Cl)cc1Cl)C(=O)N1CCN(C2(CNC(=O)c3ccc(F)cc3)CCCCC2)CC1 | 7.9% | 190 nM | 
10 | NCCC(=O)N[C@H](Cc1ccc(Cl)cc1Cl)C(=O)N1CCN(C2(CNCc3nccs3)CCCCC2)CC1 | 4.9% | 49 nM | 
11 | NCCC(=O)N[C@H](Cc1ccc(Cl)cc1Cl)C(=O)N1CCN(C2(CNCc3ccccc3)CCCCC2)CC1 | 5.1% | 18 nM | 
12 | COc1ccc(C(=O)NCC2(N3CCN(C(=O)[C@@H](Cc4ccc(Cl)cc4Cl)NC(=O)CCN)CC3)CCCCC2)cc1 | 7.7% | 250 nM | 
13 | NCCC(=O)N[C@H](Cc1ccc(Cl)cc1Cl)C(=O)N1CCN(C2(CNCc3ccccc3F)CCCCC2)CC1 | 4.7% | 12 nM | Inhibition [3]: 45%; Ki (Melanocortin receptor 5): 1400 nM; IC50 (HEK293 [6]): 760 nM; Ki (Melanocortin receptor 3 [4]): 2300 nM; Ki (Melanocortin receptor 4 [7]): 13 nM
14 | CC(C)CNCC1(N2CCN(C(=O)[C@@H](Cc3ccc(Cl)cc3Cl)NC(=O)CCN)CC2)CCCCC1 | 0.7% | 180 nM | 
15 | NCCC(=O)N[C@H](Cc1ccc(Cl)cc1Cl)C(=O)N1CCN(C2(CNC(=O)Nc3ccc([N+](=O)[O-])cc3)CCCCC2)CC1 | 11% | 540 nM | 
16 | NCCC(=O)N[C@H](Cc1ccc(Cl)cc1Cl)C(=O)N1CCN(C2(CNC(=O)c3ccc(OC(F)(F)F)cc3)CCCCC2)CC1 | 8.9% | 400 nM | 
17 | NCCC(=O)N[C@H](Cc1ccc(Cl)cc1Cl)C(=O)N1CCN(C2(CNC(=O)c3cccnc3)CCCCC2)CC1 | 4.3% | 220 nM | 
18 | CC(C)(C)CCNCC1(N2CCN(C(=O)[C@@H](Cc3ccc(Cl)cc3Cl)NC(=O)CCN)CC2)CCCCC1 | 3.6% | 340 nM | 
19 | NCCC(=O)N[C@H](Cc1ccc(Cl)cc1Cl)C(=O)N1CCN(C2(CNCc3cccs3)CCCCC2)CC1 | 8.1% | 12 nM | Ki (Melanocortin receptor 5): 1900 nM; Ki (Melanocortin receptor 3 [8]): 2400 nM
20 | COc1ccc(CC(=O)NCC2(N3CCN(C(=O)[C@@H](Cc4ccc(Cl)cc4Cl)NC(=O)CCN)CC3)CCCCC2)cc1OC | 2.7% | 18 nM | 
21 | NCCC(=O)N[C@H](Cc1ccc(Cl)cc1Cl)C(=O)N1CCN(C2(CNC(=O)Cc3ccc(Cl)cc3)CCCCC2)CC1 | 1.4% | 23 nM | 
22 | NCCC(=O)N[C@H](Cc1ccc(Cl)cc1Cl)C(=O)N1CCN(C2(CNCCCc3ccccc3)CCCCC2)CC1 | 2.8% | 60 nM | 
23 | COC(=O)c1ccc(NC(=O)NCC2(N3CCN(C(=O)[C@@H](Cc4ccc(Cl)cc4Cl)NC(=O)CCN)CC3)CCCCC2)cc1 | 12% | 260 nM | 

Row | Structure (SMILES) | Stimulation (Melanocortin receptor 4 [1]) | Ki (Melanocortin receptor 4 [2]) | also measured
24 | NCCC(=O)N[C@H](Cc1ccc(Cl)cc1Cl)C(=O)N1CCN(C2(CNC(=O)c3ccc([N+](=O)[O-])cc3)CCCCC2)CC1 | 6.7% | 120 nM | 
25 | NCCC(=O)N[C@H](Cc1ccc(Cl)cc1Cl)C(=O)N1CCN(C2(CNC(=O)Nc3ccc(F)cc3)CCCCC2)CC1 | 5.5% | 210 nM | 
26 | NCCC(=O)N[C@H](Cc1ccc(Cl)cc1Cl)C(=O)N1CCN(C2(CNC(=O)Cc3ccccc3)CCCCC2)CC1 | 1.6% | 8.8 nM | Inhibition [3]: 47%; Ki (Melanocortin receptor 5): 920 nM; IC50 (HEK293 [9]): 260 nM; Ki (Melanocortin receptor 4 [10]): 6.4 nM; Ki (Melanocortin receptor 3 [4]): 710 nM
27 | CN(C)c1ccc(NC(=O)NCC2(N3CCN(C(=O)[C@@H](Cc4ccc(Cl)cc4Cl)NC(=O)CCN)CC3)CCCCC2)cc1 | 2.7% | 62 nM | 
28 | COc1ccc(CC(=O)NCC2(N3CCN(C(=O)[C@@H](Cc4ccc(Cl)cc4Cl)NC(=O)CCN)CC3)CCCCC2)cc1 | 0.6% | 4.2 nM | Ki [3]: 5.7 µM; Ki (Melanocortin receptor 5): 540 nM; IC50 (HEK293 [6]): 150 nM; Ki (Melanocortin receptor 3 [4]): 1100 nM; Ki (Melanocortin receptor 4 [7]): 2.8 nM
29 | CC(C)(C)c1ccc(C(=O)NCC2(N3CCN(C(=O)[C@@H](Cc4ccc(Cl)cc4Cl)NC(=O)CCN)CC3)CCCCC2)cc1 | 8.2% | 520 nM | 
30 | NCCC(=O)N[C@H](Cc1ccc(Cl)cc1Cl)C(=O)N1CCN(C2(CNC(=O)Cc3cccs3)CCCCC2)CC1 | 3.4% | 8.4 nM | Ki [3]: 4.6 µM; Ki (Melanocortin receptor 5): 480 nM; Ki (Melanocortin receptor 3 [4]): 1100 nM
31 | COc1cccc(CC(=O)NCC2(N3CCN(C(=O)[C@@H](Cc4ccc(Cl)cc4Cl)NC(=O)CCN)CC3)CCCCC2)c1 | 1.8% | 7.6 nM | Ki [3]: 2.8 µM; Ki (Melanocortin receptor 5): 470 nM; Ki (Melanocortin receptor 3 [4]): 650 nM
32 | NCCC(=O)N[C@H](Cc1ccc(Cl)cc1Cl)C(=O)N1CCN(C2(CNCc3ccc(C(F)(F)F)cc3)CCCCC2)CC1 | 4.1% | 45 nM | 
33 | NCCC(=O)N[C@H](Cc1ccc(Cl)cc1Cl)C(=O)N1CCN(C2(CNCC3CCCCC3)CCCCC2)CC1 | 5.1% | 220 nM | 
34 | NCCC(=O)N[C@H](Cc1ccc(Cl)cc1Cl)C(=O)N1CCN(C2(CN)CCCCC2)CC1 | 0.5% | 290 nM | 
35 | NCCC(=O)N[C@H](Cc1ccc(Cl)cc1Cl)C(=O)N1CCN(C2(CNCc3ccccn3)CCCCC2)CC1 | 3% | 36 nM | 
36 | N#Cc1ccc(CNCC2(N3CCN(C(=O)[C@@H](Cc4ccc(Cl)cc4Cl)NC(=O)CCN)CC3)CCCCC2)cc1 | 5% | 92 nM | 
37 | NCCC(=O)N[C@H](Cc1ccc(Cl)cc1Cl)C(=O)N1CCN(C2(CNC(=O)c3ccco3)CCCCC2)CC1 | 4.5% | 260 nM | 
38 | COc1ccc(NC(=O)NCC2(N3CCN(C(=O)[C@@H](Cc4ccc(Cl)cc4Cl)NC(=O)CCN)CC3)CCCCC2)cc1 | 1% | 36 nM | 
39 | COc1ccccc1C(=O)NCC1(N2CCN(C(=O)[C@@H](Cc3ccc(Cl)cc3Cl)NC(=O)CCN)CC2)CCCCC1 | 6.5% | 350 nM | 
40 | NCCC(=O)N[C@H](Cc1ccc(Cl)cc1Cl)C(=O)N1CCN(C2(CNC(=O)C(F)(F)F)CCCCC2)CC1 | 0.9% | 490 nM | 
41 | NCCC(=O)N[C@H](Cc1ccc(Cl)cc1Cl)C(=O)N1CCN(C2(CNC(=O)c3ccc(Br)cc3)CCCCC2)CC1 | 12% | 240 nM | 
42 | Cc1ccc(C(=O)NCC2(N3CCN(C(=O)[C@@H](Cc4ccc(Cl)cc4Cl)NC(=O)CCN)CC3)CCCCC2)cc1 | 7.8% | 270 nM | 
43 | NCCC(=O)N[C@H](Cc1ccc(Cl)cc1Cl)C(=O)N1CCN(C2(CNC(=O)Nc3ccc(Cl)cc3)CCCCC2)CC1 | 5.9% | 420 nM | 
44 | NCCC(=O)N[C@H](Cc1ccc(Cl)cc1Cl)C(=O)N1CCN(C2(CNC(=O)c3ccccc3)CCCCC2)CC1 | 5.1% | 220 nM | 
45 | NCCC(=O)N[C@H](Cc1ccc(Cl)cc1Cl)C(=O)N1CCN(C2(CNCc3ccc(F)cc3)CCCCC2)CC1 | 6.4% | 61 nM | 
